Data reported in EPA's CvTdb concentration-time database.
Where “and” joins values, the source holds several entries; their conditions need not be identical. Equal entries are not always repeated.

Assays:
rat [1] = assay: concentration in expired air after dosing; conditions: dosed: hexachloroethane, 53.3 ppm, inhalation, duration: 6 hr
rat [2] = assay: concentration in expired air after dosing; conditions: inhalation, duration: 6 hr
rat [3] = assay: concentration in blood after dosing; conditions: dosed: 1,2-Dichloroethane, 100 mg/kg, oral, male, Wistar
dog = assay: concentration in blood after dosing; negative times count back from the end of exposure; conditions: dosed: tetrachloroethylene, inhalation, duration: 4 hr, male, beagle
Method in brief: (§1)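 A PubMed search, classifier screening and manual review identified published in vivo toxicokinetic studies, which together with two structured collections supplied concentration-versus-time and amount-versus-time points. Points were mostly digitised from plot screenshots with WebPlotDigitizer, otherwise copied from tables. Dose, route, subject details and medium were hand-curated from each paper, and sampling and analytical methods are those of the sources, often unreported.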

human = assay: as above; conditions: dosed: tetrachloroethylene, 144 ppm, inhalation, duration: 4 hr, male
Method in brief: as §1

rat [4] = assay: concentration in lung after dosing; conditions: dosed: benzo[a]pyrene, inhalation, duration: 4 hr, F344
rat [5] = assay: concentration in plasma after dosing; conditions: dosed: benzo[a]pyrene, inhalation, duration: 4 hr, F344
rat [6] = assay: concentration in blood after dosing; negative times count back from the end of exposure; conditions: dosed: 1,2-dichloroethane, inhalation, duration: 6 hr, male
Rat [7] = assay: as above; conditions: dosed: 1,2-dichloroethane, inhalation, duration: 6 hr, Male, F344

ClC(Cl)(Cl)C(Cl)(Cl)Cl [hexachloroethane]
rat [1]
Conditions	concentration in expired air [ng/mL]
0.8034 h	73.1
0.9876 h	51.1
1.653 h	36.3
1.979 h	26.3
2.489 h	24.2
3.509 h	17.9
4.983 h	10.9
5.989 h	10.1
7.236 h	9.9
7.986 h	8.23
8.978 h	7.36
9.998 h	6.12
29.5 min	79.4

rat [2], dosed: hexachloroethane, 53.3 ppm
Conditions	concentration in expired air [ng/mL]
0.2509 h	96.3
0.7326 h	55.5
0.9876 h	48.8
1.498 h	49.2
2.489 h	27.8
2.985 h	19.8
4.983 h	15.7
5.975 h	15.4
7.986 h	7.51
8.978 h	6.78
9.998 h	5.85

ClCCCl [1,2-Dichloroethane]
rat [3]
Conditions	concentration in blood [ng/mL]
0.1036 h	52400
0.1179 h	13300
0.132 h	43800
0.1651 h	12600
0.1867 h	44200
0.1921 h	12300
0.2321 h	11400
0.2347 h	43700
0.2763 h	39500
0.2876 h	11900
0.3244 h	38100
0.3422 h	11800
0.3792 h	37800
0.3969 h	11700
0.4271 h	38800
0.4374 h	11200
0.5094 h	37200
0.5261 h	10800
0.7703 h	31800
0.7778 h	9360
1.018 h	25700
1.028 h	6280
1.518 h	20100
1.525 h	4200
2.019 h	14600
2.026 h	4360
2.519 h	10500
2.525 h	3610
3.016 h	1910
3.027 h	7170
3.517 h	2720
3.527 h	4850
4.013 h	3030
4.015 h	1450
4.508 h	862
4.52 h	1720
5.001 h	703
5.014 h	1210
145 s	5240
247 s	58200
291 s	10900

ClC(Cl)=C(Cl)Cl [tetrachloroethylene]
Conditions	concentration in blood [ng/mL]
dog, 2.446 h, 142 ppm	696
dog, 2.79 h, 72 ppm	345
dog, 18.14 h, 72 ppm	371
dog, 18.34 h, 142 ppm	848
dog, 42.06 h, 72 ppm	352
dog, 42.32 h, 142 ppm	798
dog, 67.19 h, 72 ppm	315
dog, 67.21 h, 142 ppm	681
dog, 91.19 h, 72 ppm	262
dog, 92.53 h, 142 ppm	603
dog, 139.29 h, 72 ppm	166
dog, 139.47 h, 142 ppm	405
dog, 163.11 h, 72 ppm	135
dog, 163.12 h, 142 ppm	314
human, -0.3835 h, during exposure	484

dog, during exposure
Conditions	concentration in blood [ng/mL]
-227 s, 72 ppm	200
-0.3342 h, 142 ppm	516

human
Conditions	concentration in blood [ng/mL]
2.478 h	601
18.43 h	752
42.35 h	705
67.23 h	618
92.18 h	515
139.2 h	334
163.09 h	271

ClCC(Cl)(Cl)Cl [1,1,1,2-tetrachloroethane]
rat [2], dosed: 1,1,1,2-tetrachloroethane, 352 ppm
Conditions	concentration in expired air [ng/mL]
0.2586 h	89.8
0.5066 h	97.9
0.7323 h	90.1
0.7758 h	98.6
1.001 h	79.1
1.012 h	83.8
1.506 h	67.5
1.507 h	72.8
2.766 h	65.7
3.982 h	62.9
4.003 h	52
4.477 h	59.7
5.5 h	58.8
6.5 h	46.7
6.511 h	41.4
6.995 h	40.1
7.007 h	49.3
7.986 h	39.2
7.995 h	32.7
8.987 h	36.6
8.997 h	31
9.986 h	27
9.987 h	29.5

Oc1ccc2ccc3c4ccccc4cc4ccc1c2c43 [3-hydroxy benzo[a]pyrene]
Conditions	concentration in lung, 0.05 h [ng/mL]	concentration in lung, 1 h [ng/mL]	concentration in lung, 2 h [ng/mL]	concentration in lung, 4 h [ng/mL]	concentration in plasma, 0.5 h [ng/mL]	concentration in plasma, 1 h [ng/mL]	concentration in plasma, 2 h [ng/mL]	concentration in plasma, 4 h [ng/mL]
rat [4], 0.1 mg/m^3, female	0.389	3.61	0.814	0.209	–	–	–	–
rat [4], 0.1 mg/m^3, male	0.29	2.87	1.21	0.154	–	–	–	–
rat [4], 1 mg/m^3, female	11.8	15.5	14.6	1.6	–	–	–	–
rat [4], 1 mg/m^3, male	5.1	16.6	5.12	3	–	–	–	–
rat [4], 2.5 mg/m^3, female	23.9	52.2	12.3	1.49	–	–	–	–
rat [4], 2.5 mg/m^3, male	21.7	48.1	8.15	3.18	–	–	–	–
rat [5], 0.1 mg/m^3, female	–	–	–	–	0.174	0.689	0.344	0.0192
rat [5], 0.1 mg/m^3, male	–	–	–	–	0.301	0.905	0.305	0.0316
rat [5], 1 mg/m^3, female	–	–	–	–	0.399	7	0.356	0.00793
rat [5], 1 mg/m^3, male	–	–	–	–	0.606	8.58	0.97	0.00272
rat [5], 2.5 mg/m^3, female	–	–	–	–	5.8	34.5	6.62	0.324
rat [5], 2.5 mg/m^3, male	–	–	–	–	5.6	33.1	7.14	0.363

ClCCCl [1,2-dichloroethane]
Conditions	concentration in blood
Rat [7], -3.002 h, 50 ppm, during exposure	1340 ng/mL
Rat [7], -3.015 h, 250 ppm, during exposure	29300 ng/mL
Rat [7], -4.01 h, 50 ppm, during exposure	1340 ng/mL
Rat [7], -4.01 h, 250 ppm, during exposure	23600 ng/mL
Rat [7], -5.005 h, 50 ppm, during exposure	926 ng/mL
Rat [7], -5.005 h, 250 ppm, during exposure	11700 ng/mL
Rat [7], -5.515 h, 50 ppm, during exposure	476 ng/mL
Rat [7], -5.515 h, 250 ppm, during exposure	5840 ng/mL and 6640 ng/mL
Rat [7], -18 s, 50 ppm, during exposure	1360 ng/mL
Rat [7], -18 s, 250 ppm, during exposure	30800 ng/mL
rat [6], 0 h, 200 ppm, Fischer-344	2940 ng/mL
rat [6], 0.1607 h, 150 ppm, Osborne-Mendel	3870 ng/mL
rat [6], 0.2398 h, 150 ppm, Osborne-Mendel	2830 ng/mL
rat [6], 0.25 h, 200 ppm, Fischer-344	851 ng/mL
rat [6], 0.3387 h, 150 ppm, Osborne-Mendel	2010 ng/mL
rat [6], 0.4969 h, 150 ppm, Osborne-Mendel	1320 ng/mL
rat [6], 0.665 h, 150 ppm, Osborne-Mendel	670 ng/mL
rat [6], 0.9913 h, 150 ppm, Osborne-Mendel	708 ng/mL
rat [6], 1.328 h, 150 ppm, Osborne-Mendel	279 ng/mL
rat [6], 258 s, 150 ppm, Osborne-Mendel	5010 ng/mL
rat [6], -3 h, 200 ppm, Fischer-344, during exposure	3170 ng/mL
rat [6], -5 h, 200 ppm, Fischer-344, during exposure	1920 ng/mL
rat [6], -5.5 h, 200 ppm, Fischer-344, during exposure	1320 ng/mL
rat [6], -5.75 h, 200 ppm, Fischer-344, during exposure	768 ng/mL

rat [6], 150 ppm, Osborne-Mendel, during exposure
Conditions	concentration in blood [ng/mL]
-27 s	9390
-5.001 h	5160
-3.34 h	8640
-2.005 h	8290

concentration in blood [ng/mL], Rat [7]
Conditions	50 ppm	250 ppm
0.1443 h	815	24500
0.2313 h	664	–
0.2438 h	–	19700
0.3184 h	495	–
0.3308 h	–	15800
0.4925 h	239	12300
0.7413 h	131	8050
0.99 h	–	5340
1.488 h	–	1940
1.973 h	–	664
2.993 h	–	124
295 s	962	26800
